Test results as given in ChEMBL document CHEMBL1153724, “Multivalent binding oligomers inhibit HIV Tat-TAR interaction critical for viral replication” (Bioorg Med Chem Lett, 2009).
Active and inactive are the calls of the source. No cut-off for these calls is given here.

Key:
Nucleic Acid [1] = test: Inhibition of fluorescein labeled Tat-peptide binding to HIV1 TAR RNA after 60 mins by FRET assay; type: nucleic-acid assay, Human immunodeficiency virus 1
In short: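 Competition assay: inhibition of association between TAR RNA and a fluorescently labeled Tat-derived peptide, read by fluorescence; IC50 values derived.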

[2] = test system: Human immunodeficiency virus 1; test: Antiviral activity against HIV1 BR/93/020 infected in PBMCs assessed as reverse transcriptase activity after 7 days by XTT assay; type: functional, organism-based; settings: Human immunodeficiency virus 1, BR/93/020, 168 h
[3] = test system: Human immunodeficiency virus 1; test: Antiviral activity against HIV1 Ba-L infected in PBMCs assessed as reverse transcriptase activity after 7 days by MTS assay; type: functional, organism-based; settings: Human immunodeficiency virus 1, Ba-L, 168 h
[4] = Cytotoxicity in human HeLa cells transfected with HIV Tat-LTR by FITC-conjugated DAPI staining by fluorescence microscopy; type: cell-based; settings: read-out: TC50 (the source's name)
[5] = test system: Human immunodeficiency virus 1; test: Antiviral activity against HIV1 CMU06 infected in PBMCs assessed as reverse transcriptase activity after 7 days by XTT assay; type: functional, organism-based; settings: Human immunodeficiency virus 1, CMU06, 168 h
PBMC = test: Cytotoxicity against human PBMC cells by XTT assay; type: cell-based
Nucleic Acid [6] = test: Selectivity for HIV1 TAR RNA over HIV1 RRE RNA; type: nucleic-acid assay; settings: Human immunodeficiency virus 1
[7] = test system: Human immunodeficiency virus 1; test: Antiviral activity against HIV1 BCF02 infected in PBMCs assessed as reverse transcriptase activity after 7 days by XTT assay; type: functional, organism-based; settings: Human immunodeficiency virus 1, BCF02, 168 h
[8] = test system: Human immunodeficiency virus 1; test: Antiviral activity against HIV1 JV1083 infected in PBMCs assessed as reverse transcriptase activity after 7 days by XTT assay; type: functional, organism-based; settings: Human immunodeficiency virus 1, JV1083, 168 h
[9] = test system: Human immunodeficiency virus 1; test: Antiviral activity against HIV1 UG/92/001 infected in PBMCs assessed as reverse transcriptase activity after 7 days by XTT assay; type: functional, organism-based; settings: Human immunodeficiency virus 1, UG/92/001, 168 h
[10] = Inhibition of HIV1 Rev transfected in human HeLa cells after 48 hrs by duel luciferase reporter gene assay; type: cell-based; settings: Human immunodeficiency virus 1, HeLa
In short: (§1)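 Analogous stably modified HeLa dual-luciferase system for Rev-RRE function, used as a specificity control; activity followed by luminescence up to 100 μM.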

[11] = test system: Human immunodeficiency virus 1; test: Inhibition of HIV1 viral entry into the human TZM-bl cells assessed as decrease of luminescence at 25 uM after 18 hrs by luciferase reporter gene assay; type: functional, organism-based
In short: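 Viral entry checked in TZM-bl cells with a cell-based entry inhibition assay at concentrations up to 25 μM.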

[12] = test system: Human immunodeficiency virus 1; test: Antiviral activity against HIV1 97ZA003 infected in PBMCs assessed as reverse transcriptase activity after 7 days by XTT assay; type: functional, organism-based; settings: Human immunodeficiency virus 1, 97ZA003, 168 h
[13] = test system: Human immunodeficiency virus 1; test: Antiviral activity against HIV1 HT/92/599 infected in PBMCs assessed as reverse transcriptase activity after 7 days by XTT assay; type: functional, organism-based; settings: Human immunodeficiency virus 1, HT/92/599, 168 h
Nucleic Acid [14] = test: Induction of aggregation of 32P labeled HIV1 TAR RNA after 60 mins by native gel electrophoresis; type: nucleic-acid assay, Human immunodeficiency virus 1
Nucleic Acid [15] = test: Inhibition of fluorescein labeled Rev binding to HIV1 RRE RNA assessed as decrease of fluorescent anisotropy at 20 uM after 1 hour by fluorescence polarization-based assay; type: nucleic-acid assay, Human immunodeficiency virus 1
In short: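 Competition assay tracking Rev binding to RRE by fluorescence; tested up to 20 μM.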

[16] = test system: Human immunodeficiency virus 1; test: Antiviral activity against HIV1 UG/92/029 infected in PBMCs assessed as reverse transcriptase activity after 7 days by XTT assay; type: functional, organism-based; settings: Human immunodeficiency virus 1, UG/92/029, 168 h
[17] = Cytotoxicity in human HeLa cells transfected with HIV Rev-LTR by FITC-conjugated DAPI staining by fluorescence microscopy; type: cell-based; settings: read-out: TC50 (the source's name)
HeLa = test: Inhibition of HIV1 Rev transfected in human HeLa cells up to 100 uM after 48 hrs by duel luciferase reporter gene assay; type: cell-based; settings: Human immunodeficiency virus 1; in short: as §1

Row | SMILES | EC50 (Nucleic Acid [1]) [µM] | IC50 [10] [µM] | IC50 (Nucleic Acid [15]) [µM] | IC50 [3] [µM] | CC50 [4] [µM] | IC50 (PBMC) [µM] | CC50 [17] [µM] | other results
1 | C[C@@H](CN[C@H](CN[C@H](CN[C@H](CN[C@H](CNCCC(N)=O)Cc1ccc(O)cc1)Cc1ccc(O)cc1)Cc1ccc(O)cc1)Cc1ccc(O)cc1)NC[C@@H](N)Cc1ccc(O)cc1 | 3.94 | – | – | – | – | – | – | –
2 | NC(=O)CCNC[C@H](Cc1ccc(O)cc1)NC[C@H](Cc1ccc(O)cc1)NC[C@H](Cc1ccc(O)cc1)NC[C@H](Cc1ccc(O)cc1)NC[C@H](Cc1ccc(O)cc1)NC[C@@H](N)Cc1ccc(O)cc1 | 1.7 | 34 | > 20 | 2 | > 100 | 76 | > 100 | IC50 [2]: 4.7 µM; IC50 [5]: 19 µM; Selectivity Index (Nucleic Acid [6]): 20; IC50 [7]: 18.9 µM; IC50 [8]: 13.1 µM; IC50 [9]: 6 µM; inhibition [11]: inactive; IC50 [12]: 27 µM; IC50 [13]: 8.8 µM; EC50 (Nucleic Acid [14]): 40 µM; IC50 [16]: 6.7 µM
3 | NC(=O)CCNC[C@H](Cc1ccc(O)cc1)NC[C@H](Cc1ccc(O)cc1)NC[C@@H](N)Cc1ccc(O)cc1 | 83.8 | > 100 | > 50 | – | > 100 | – | > 100 | EC50 (Nucleic Acid [14]): 490 µM
4 | C[C@H](N)CN[C@H](CN[C@H](CN[C@H](CN[C@H](CN[C@H](CNCCC(N)=O)Cc1ccc(O)cc1)Cc1ccc(O)cc1)Cc1ccc(O)cc1)Cc1ccc(O)cc1)Cc1ccc(O)cc1 | 3.26 | – | – | – | – | – | – | –
5 | C[C@H](N)CN[C@@H](C)CN[C@@H](C)CN[C@@H](C)CN[C@@H](C)CN[C@H](CNCCC(N)=O)Cc1ccc(O)cc1 | 13.9 | – | – | – | – | – | – | –
6 | C[C@@H](CN[C@H](CNCCC(N)=O)Cc1ccc(O)cc1)NC[C@H](Cc1ccc(O)cc1)NC[C@H](Cc1ccc(O)cc1)NC[C@H](Cc1ccc(O)cc1)NC[C@@H](N)Cc1ccc(O)cc1 | 1.93 | – | – | – | – | – | – | –
7 | C[C@@H](CN[C@H](CN[C@H](CNCCC(N)=O)Cc1ccc(O)cc1)Cc1ccc(O)cc1)NC[C@H](Cc1ccc(O)cc1)NC[C@H](Cc1ccc(O)cc1)NC[C@@H](N)Cc1ccc(O)cc1 | 3.32 | – | – | – | – | – | – | –
8 | C[C@@H](CN[C@H](CN[C@H](CN[C@H](CNCCC(N)=O)Cc1ccc(O)cc1)Cc1ccc(O)cc1)Cc1ccc(O)cc1)NC[C@H](Cc1ccc(O)cc1)NC[C@@H](N)Cc1ccc(O)cc1 | 1.63 | > 100 | > 20 | 5 | > 100 | 56 | > 100 | IC50 [2]: 7.5 µM; IC50 [5]: 7.7 µM; inhibition (HeLa): inactive; Selectivity Index (Nucleic Acid [6]): 20; IC50 [7]: 20.1 µM; IC50 [8]: 17.8 µM; IC50 [9]: 5.1 µM; inhibition [11]: inactive; IC50 [12]: 32 µM; IC50 [13]: 12.7 µM; IC50 [16]: 4.5 µM
9 | NC(=O)CCNC[C@H](Cc1ccc(O)cc1)NC[C@H](Cc1ccc(O)cc1)NC[C@H](Cc1ccc(O)cc1)NC[C@H](Cc1ccc(O)cc1)NC[C@@H](N)Cc1ccc(O)cc1 | 2.96 | > 100 | > 20 | 9 | > 100 | 67 | > 100 | EC50 (Nucleic Acid [14]): 220 µM
10 | NC(=O)CCNC[C@H](Cc1ccc(O)cc1)NC[C@H](Cc1ccc(O)cc1)NC[C@H](Cc1ccc(O)cc1)NC[C@@H](N)Cc1ccc(O)cc1 | 8.9 | – | > 20 | 11 | – | 46 | – | EC50 (Nucleic Acid [14]): 450 µM
11 | C[C@@H](CN[C@H](CN[C@H](CN[C@H](CNCCC(N)=O)Cc1ccc(O)cc1)Cc1ccc(O)cc1)Cc1ccc(O)cc1)NC[C@H](Cc1ccc(O)cc1)NC[C@H](Cc1ccc(O)cc1)NC[C@@H](N)Cc1ccc(O)cc1 | 0.5 | 60 | > 20 | 4 | > 100 | 55 | > 100 | IC50 [2]: 5.1 µM; IC50 [5]: 18.2 µM; IC50 [7]: 16.3 µM; IC50 [8]: 11.9 µM; IC50 [9]: 2.3 µM; inhibition [11]: inactive; IC50 [12]: 25 µM; IC50 [13]: 4.5 µM; IC50 [16]: 2.3 µM

These reach a lower EC50 (Nucleic Acid [1]). Values come first.

Row | EC50 (Nucleic Acid [1]) [µM] | IC50 [10] [µM] | IC50 (Nucleic Acid [15]) [µM] | SMILES | IC50 [3] [µM] | CC50 [4] [µM] | IC50 (PBMC) [µM] | CC50 [17] [µM] | other results
12 | 0.47 | – | – | NC(=O)CCNC[C@H](Cc1ccc(O)cc1)NC[C@H](Cc1ccc(O)cc1)NC[C@H](Cc1ccc(O)cc1)NC[C@H](Cc1ccc(O)cc1)NC[C@H](Cc1ccc(O)cc1)NC[C@H](Cc1ccc(O)cc1)NC[C@@H](N)Cc1ccc(O)cc1 | – | – | – | – | –
13 | 0.45 | > 100 | – | NCCCC[C@@H](CN[C@H](CN[C@H](CN[C@H](CNCCC(N)=O)Cc1ccc(O)cc1)Cc1ccc(O)cc1)Cc1ccc(O)cc1)NC[C@H](Cc1ccc(O)cc1)NC[C@@H](N)Cc1ccc(O)cc1 | 7 | > 100 | 80 | > 100 | –
14 | 0.36 | – | – | NCCCC[C@@H](CN[C@H](CNCCC(N)=O)Cc1ccc(O)cc1)NC[C@H](Cc1ccc(O)cc1)NC[C@H](CCCCN)NC[C@H](Cc1ccc(O)cc1)NC[C@@H](N)Cc1ccc(O)cc1 | – | 38 | – | – | –
15 | 0.3 | – | – | NCCCC[C@@H](CN[C@H](CN[C@H](CN[C@H](CNCCC(N)=O)Cc1ccc(O)cc1)Cc1ccc(O)cc1)Cc1ccc(O)cc1)NC[C@H](Cc1c[nH]c2ccccc12)NC[C@@H](N)Cc1ccc(O)cc1 | – | – | – | – | –
16 | 0.24 | – | – | NCCCC[C@@H](CN[C@H](CNCCC(N)=O)Cc1ccc(O)cc1)NC[C@H](Cc1ccc(O)cc1)NC[C@H](CCCCN)NC[C@H](Cc1c[nH]c2ccccc12)NC[C@@H](N)Cc1ccc(O)cc1 | – | 12 | – | – | –
17 | 0.18 | – | – | NC(=O)CCNC[C@H](Cc1ccc(O)cc1)NC[C@H](Cc1ccc(O)cc1)NC[C@H](Cc1ccc(O)cc1)NC[C@H](Cc1ccc(O)cc1)NC[C@H](Cc1ccc(O)cc1)NC[C@H](Cc1ccc(O)cc1)NC[C@H](Cc1ccc(O)cc1)NC[C@@H](N)Cc1ccc(O)cc1 | – | – | – | – | –
18 | 0.18 | – | – | C[C@@H](CN[C@H](CN[C@H](CN[C@H](CNCCC(N)=O)Cc1ccc(O)cc1)Cc1ccc(O)cc1)Cc1ccc(O)cc1)NC[C@H](Cc1ccc(O)cc1)NC[C@H](Cc1ccc(O)cc1)NC[C@H](Cc1ccc(O)cc1)NC[C@@H](N)Cc1ccc(O)cc1 | – | 2.4 | – | – | –
